PMC4188730 (European journal of medicinal chemistry, 2014)
Entries after “also recorded” stand apart in the source; their conditions may differ.

Columns and labels:
[1] = tested on: global H3K9 acetylation in HCT116 cells; test: Western blot of global histone H3K9 acetylation; type: cell-based; conditions: HCT116, 24 hours, 100 nM and 1 μM; for induction of global H3K9 (H3) acetylation: 10 nM; for concentration at which increase of global H3K9 acetylation was observed: tested at 10 nM
How it was run: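 HCT116 cells exposed 24 hours to test compound at 10 nM, 100 nM or 1 μM, or to DMSO. Lysed in RIPA buffer (50 mmol/L Tris-HCl, 1% NP-40, 0.25% deoxycholate, 150 mmol/L NaCl, 50 mmol/L NaF). Protein quantified by DC assay, 30 μg/lane run on SDS-PAGE. Blots probed for acetyl-H3 with β-actin loading control, detected by dye-conjugated secondaries on infrared scanner.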

[2] = tested on: HCT116 colorectal cancer cell line; test: Cytoproliferation; type: cell-based; conditions: for effect on cell growth: HCT116, 96 hours, up to the highest concentration tested, 5 μM; for effect on cytoproliferation at lower concentrations: HCT116, 0.01, 0.1 and 1.0 nM (data not shown)
How it was run: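 HCT116 colorectal carcinoma cells seeded at 3×10⁴ cells/well in quadruplicate, attached overnight. Medium then replaced with fresh medium containing test compound; incubated 96 hours at 37 °C, 5% CO₂. CellTiter 96 One Solution MTS reagent added for 1.5 h at 37 °C, absorbance read at 490 nm. Points are mean of two experiments, 4 replicates each, with SEM.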

HDAC isoforms = conditions: cited from earlier work
human cancer cells = conditions: cited from earlier work
recombinant HDAC1 = recombinant HDAC1 (Homo sapiens, UniProt Q13547); test: Fluorimetric HDAC activity assay, recombinant HDAC1; type: biochemical; conditions: at 0.1 μM, 1 hour
recombinant HDAC6 = target: T1, recombinant HDAC6 (Homo sapiens, UniProt Q9UBN7); test: Fluorimetric HDAC activity assay, recombinant HDAC6; type: biochemical; conditions: 0–5 μM
T1 sequence (Q9UBN7 1-1215): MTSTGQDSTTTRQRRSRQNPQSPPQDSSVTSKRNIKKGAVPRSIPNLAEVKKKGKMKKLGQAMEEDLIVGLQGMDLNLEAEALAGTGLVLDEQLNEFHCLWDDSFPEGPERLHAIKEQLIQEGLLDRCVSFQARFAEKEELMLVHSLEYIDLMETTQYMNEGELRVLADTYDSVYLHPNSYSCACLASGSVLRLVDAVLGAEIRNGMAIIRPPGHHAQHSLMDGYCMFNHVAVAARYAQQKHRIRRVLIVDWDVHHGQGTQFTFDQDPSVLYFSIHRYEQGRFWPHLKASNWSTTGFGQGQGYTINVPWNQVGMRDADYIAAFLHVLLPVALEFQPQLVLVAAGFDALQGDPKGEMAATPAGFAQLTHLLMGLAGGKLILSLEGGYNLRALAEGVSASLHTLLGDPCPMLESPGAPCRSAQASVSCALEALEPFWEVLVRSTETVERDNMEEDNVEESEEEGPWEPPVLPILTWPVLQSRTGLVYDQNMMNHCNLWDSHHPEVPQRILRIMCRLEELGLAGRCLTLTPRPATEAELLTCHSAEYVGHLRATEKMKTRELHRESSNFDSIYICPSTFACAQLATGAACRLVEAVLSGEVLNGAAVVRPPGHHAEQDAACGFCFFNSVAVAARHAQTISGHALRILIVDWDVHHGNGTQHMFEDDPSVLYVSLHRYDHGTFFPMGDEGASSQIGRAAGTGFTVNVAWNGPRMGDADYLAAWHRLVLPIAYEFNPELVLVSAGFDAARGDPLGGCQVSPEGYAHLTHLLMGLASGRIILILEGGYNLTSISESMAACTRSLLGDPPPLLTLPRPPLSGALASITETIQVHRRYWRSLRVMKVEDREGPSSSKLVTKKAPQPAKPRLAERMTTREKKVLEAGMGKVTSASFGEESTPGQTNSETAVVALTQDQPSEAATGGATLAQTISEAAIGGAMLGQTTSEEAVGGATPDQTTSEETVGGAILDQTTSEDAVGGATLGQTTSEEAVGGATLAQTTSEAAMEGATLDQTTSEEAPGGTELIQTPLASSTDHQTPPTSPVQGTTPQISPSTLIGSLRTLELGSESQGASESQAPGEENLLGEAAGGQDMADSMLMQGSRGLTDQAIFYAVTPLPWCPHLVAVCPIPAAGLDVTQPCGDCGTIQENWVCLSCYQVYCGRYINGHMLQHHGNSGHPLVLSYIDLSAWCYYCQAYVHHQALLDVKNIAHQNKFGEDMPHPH

Sequence of recombinant HDAC1 (Q13547 whole entry): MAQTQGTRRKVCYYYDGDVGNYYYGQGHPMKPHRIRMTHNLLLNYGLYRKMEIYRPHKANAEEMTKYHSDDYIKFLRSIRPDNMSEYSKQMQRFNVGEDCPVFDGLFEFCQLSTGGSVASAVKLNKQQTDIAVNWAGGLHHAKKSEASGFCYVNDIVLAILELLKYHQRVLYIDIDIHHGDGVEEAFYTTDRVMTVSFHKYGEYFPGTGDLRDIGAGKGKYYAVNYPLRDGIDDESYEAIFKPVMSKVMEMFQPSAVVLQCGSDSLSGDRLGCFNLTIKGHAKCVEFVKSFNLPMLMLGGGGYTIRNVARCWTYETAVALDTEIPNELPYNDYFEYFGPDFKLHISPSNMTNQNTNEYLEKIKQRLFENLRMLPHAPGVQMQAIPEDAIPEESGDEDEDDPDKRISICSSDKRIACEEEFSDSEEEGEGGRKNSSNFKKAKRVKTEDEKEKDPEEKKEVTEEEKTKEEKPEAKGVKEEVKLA

| SMILES | induction of global H3K9 (H3) acetylation [1] | effect on cell growth [2] | concentration at which increase of global H3K9 acetylation was observed [1] | also measured |
| --- | --- | --- | --- | --- |
| CCCCCCCC(=O)SCC/C=C/[C@@H]1CC(=O)NCc2nc(cs2)C2=N[C@](C)(CS2)C(=O)N[C@@H](C(C)C)C(=O)O1 [Analogue 12] | very little induction; also recorded: slight increase; also recorded: no change; also recorded: slight induction | minimal effect | – | – |
| CCCCCCCC(=O)SCC/C=C/[C@@H]1CC(=O)NCc2nc(cs2)C2=N[C@@](C)(CS2)C(=O)N[C@@H](C(C)C)C(=O)O1 [largazole, reference compound] | – | – | 10 nM | GI50 ([2]; Homo sapiens, HCT-116, 96 h): < 10 nM |
| CCCCCCCC(=O)SCCC=CC1CC(=O)NCc2nc(cs2)C2=NC(C)(CS2)C(=O)NC(C(C)C)C(=O)O1 (single isomer, unassigned) [enantiomer of largazole] | – | – | – | potency in inhibiting HDAC isoforms relative to largazole (HDAC isoforms): three times less potent |
| CCCCCCCC(=O)SCCC=CC1CC(=O)NCc2nc(cs2)C2=NC(C)(CS2)C(=O)NC(Cc2ccc(O)cc2)C(=O)O1 [L-tyrosine analogue] | – | – | – | selectivity toward human cancer cells over normal cells (human cancer cells): 100 fold |
| C=CCC1NC(=O)C2(C)CSC(=N2)c2csc(n2)CNC(=O)CC(C=CCCSC(=O)CCCCCCC)OC1=O (stereo not shown) [Analogue 16b] | greatest induction; also recorded: robust induction | significant effect | 100 nM | effect on cytoproliferation at lower concentrations [2]: No significant effect |
| CCCCCCCC(=O)SCC/C=C/[C@@H]1CC(=O)NCc2nc(cs2)C2=N[C@@](C)(CS2)C(=O)N[C@@H](Cc2cccc3ccccc23)C(=O)O1 [Analogue 16c] | greatest induction; also recorded: robust induction | significant effect | 10 nM | inhibition of HDAC1 activity (recombinant HDAC1): about 15%; effect on cytoproliferation at lower concentrations [2]: No significant effect |
| CCCCCCCC(=O)SCC/C=C/[C@@H]1CC(=O)NCc2nc(cs2)C2=N[C@@](C)(CS2)C(=O)N[C@H](Cc2cccc3ccccc23)C(=O)O1 [Analogue 16a] | very little induction; also recorded: no change; also recorded: failed to induce | minimal effect; also recorded: no effect | – | HDAC6 specific inhibition (comparison among analogues) (recombinant HDAC6): least amount |
| CCCCCCCC(=O)SCCC=CC1CC(=O)NCc2nc(cs2)C2=NC(C)(CS2)C(=O)NC(C(C)C)C(=O)O1 (stereo not shown) [C-2 epimer of largazole] | – | – | – | inhibitory potency against HDAC isoforms (HDAC isoforms): sub-micromolar |
